Experiments:
CYP2D6 = CYP2D6 (Homo sapiens, UniProt P10635); assay: Cytochrome P450 phenotyping; format: in vitro ADME; conditions: recombinant human CYP2D6; with NADPH; 30 minutes; n = 1
Summary of the method: (§1)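 Recombinant human CYPs prepared at CYP1A2 200 nM, CYP2B6/2C8 250 nM, CYP2C9 100 nM, CYP2D6 50 nM. Test compound added as 2 μM DMSO dosing solution on ice. Plate prewarmed, then 8 mM NADPH solution or blank buffer added. Incubation 60 min (1A2, 2B6, 2C8) or 30 min (2C9, 2D6). Stopped with acetonitrile plus internal standard; supernatant by LC-MS/MS; n = 1.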

CYP2C9 = CYP2C9 (Homo sapiens, UniProt P11712); assay: Cytochrome P450 phenotyping; format: in vitro ADME; conditions: recombinant human CYP2C9; with NADPH; 30 minutes; n = 1
CYP2C9, sequence (P11712 whole entry): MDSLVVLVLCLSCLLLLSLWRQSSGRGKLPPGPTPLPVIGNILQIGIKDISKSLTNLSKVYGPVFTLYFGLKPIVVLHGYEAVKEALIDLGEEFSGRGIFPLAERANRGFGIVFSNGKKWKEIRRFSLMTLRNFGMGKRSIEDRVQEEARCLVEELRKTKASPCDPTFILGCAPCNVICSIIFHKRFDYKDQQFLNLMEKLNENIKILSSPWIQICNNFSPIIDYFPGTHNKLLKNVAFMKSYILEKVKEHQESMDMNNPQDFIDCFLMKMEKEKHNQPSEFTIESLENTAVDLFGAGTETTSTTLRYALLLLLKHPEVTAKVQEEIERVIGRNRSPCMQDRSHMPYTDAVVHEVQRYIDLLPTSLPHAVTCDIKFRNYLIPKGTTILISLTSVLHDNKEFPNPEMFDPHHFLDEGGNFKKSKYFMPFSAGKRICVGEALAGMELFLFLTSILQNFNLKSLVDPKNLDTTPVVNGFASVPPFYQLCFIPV
Summary of the method: as §1

CYP3A4 = CYP3A4 (Homo sapiens, UniProt P08684); assay: Cytochrome P450 phenotyping; format: in vitro ADME; conditions: recombinant human CYP3A4; with NADPH; 30 minutes; n = 1
CYP3A4, sequence (P08684 whole entry): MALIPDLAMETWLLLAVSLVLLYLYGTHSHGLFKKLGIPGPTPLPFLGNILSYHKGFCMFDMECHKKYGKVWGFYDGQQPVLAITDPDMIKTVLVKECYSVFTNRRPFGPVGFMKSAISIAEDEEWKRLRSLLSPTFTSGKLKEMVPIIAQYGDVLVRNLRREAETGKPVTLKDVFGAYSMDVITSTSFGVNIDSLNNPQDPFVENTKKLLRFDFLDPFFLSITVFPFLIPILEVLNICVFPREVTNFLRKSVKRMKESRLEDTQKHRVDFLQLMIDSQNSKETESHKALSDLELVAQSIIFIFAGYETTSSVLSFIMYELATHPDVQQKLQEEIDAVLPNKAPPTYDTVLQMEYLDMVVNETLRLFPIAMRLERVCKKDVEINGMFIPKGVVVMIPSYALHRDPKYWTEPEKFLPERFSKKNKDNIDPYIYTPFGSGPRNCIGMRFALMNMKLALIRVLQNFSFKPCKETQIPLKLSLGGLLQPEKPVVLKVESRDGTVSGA
Summary of the method: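 Recombinant human CYP3A4 was prepared at 100 nM, and a 2 μM dosing solution of test compound in DMSO was added on ice. After prewarming, 8 mM NADPH solution or blank buffer was added for 30 minutes. Acetonitrile with internal standard stopped the reaction. The plate was shaken and centrifuged, and the supernatant was analysed by LC-MS/MS; n = 1.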

CYP2C8 = CYP2C8 (Homo sapiens, UniProt P10632); assay: Cytochrome P450 phenotyping; format: in vitro ADME; conditions: recombinant human CYP2C8; with NADPH; 60 minutes; n = 1
CYP2C8, sequence (P10632 whole entry): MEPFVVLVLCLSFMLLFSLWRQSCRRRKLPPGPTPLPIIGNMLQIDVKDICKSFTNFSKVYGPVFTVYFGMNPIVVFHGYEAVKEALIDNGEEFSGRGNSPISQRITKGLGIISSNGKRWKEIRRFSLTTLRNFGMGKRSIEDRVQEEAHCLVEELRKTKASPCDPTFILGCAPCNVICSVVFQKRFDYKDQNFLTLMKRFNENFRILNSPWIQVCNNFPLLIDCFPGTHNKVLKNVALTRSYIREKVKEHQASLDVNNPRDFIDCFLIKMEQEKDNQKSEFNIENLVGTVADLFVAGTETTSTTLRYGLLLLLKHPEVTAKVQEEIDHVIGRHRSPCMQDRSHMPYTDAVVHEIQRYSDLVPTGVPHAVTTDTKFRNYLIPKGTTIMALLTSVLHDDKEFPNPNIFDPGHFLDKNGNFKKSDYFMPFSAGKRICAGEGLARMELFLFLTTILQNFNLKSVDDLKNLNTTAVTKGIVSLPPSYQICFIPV
Summary of the method: as §1

CYP1A2 = CYP1A2 (Homo sapiens, UniProt P05177); assay: Cytochrome P450 phenotyping; format: in vitro ADME; conditions: recombinant human CYP1A2; with NADPH; 60 minutes; n = 1
CYP1A2, sequence (P05177 whole entry): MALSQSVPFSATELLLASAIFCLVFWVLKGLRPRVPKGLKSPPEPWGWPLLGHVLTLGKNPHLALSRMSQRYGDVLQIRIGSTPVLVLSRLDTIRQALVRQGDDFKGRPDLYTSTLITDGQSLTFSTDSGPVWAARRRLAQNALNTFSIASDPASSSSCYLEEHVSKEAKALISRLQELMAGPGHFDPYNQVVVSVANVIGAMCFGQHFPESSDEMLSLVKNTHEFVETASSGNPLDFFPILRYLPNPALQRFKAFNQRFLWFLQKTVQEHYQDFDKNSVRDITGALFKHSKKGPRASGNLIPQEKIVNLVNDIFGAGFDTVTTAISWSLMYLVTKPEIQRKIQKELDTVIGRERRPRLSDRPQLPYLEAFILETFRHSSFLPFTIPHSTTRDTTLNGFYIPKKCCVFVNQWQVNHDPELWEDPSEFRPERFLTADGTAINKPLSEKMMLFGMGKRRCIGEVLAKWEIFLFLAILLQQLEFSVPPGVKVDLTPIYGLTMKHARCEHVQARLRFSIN
Summary of the method: as §1

IL-4 = assay: Human whole blood potency, blockade of IL-4; format: cell-based; conditions: unpublished data
IFN-γ = assay: Human whole blood potency, blockade of IFN-γ; format: cell-based; conditions: unpublished data

CYP2D6, sequence (P10635 whole entry): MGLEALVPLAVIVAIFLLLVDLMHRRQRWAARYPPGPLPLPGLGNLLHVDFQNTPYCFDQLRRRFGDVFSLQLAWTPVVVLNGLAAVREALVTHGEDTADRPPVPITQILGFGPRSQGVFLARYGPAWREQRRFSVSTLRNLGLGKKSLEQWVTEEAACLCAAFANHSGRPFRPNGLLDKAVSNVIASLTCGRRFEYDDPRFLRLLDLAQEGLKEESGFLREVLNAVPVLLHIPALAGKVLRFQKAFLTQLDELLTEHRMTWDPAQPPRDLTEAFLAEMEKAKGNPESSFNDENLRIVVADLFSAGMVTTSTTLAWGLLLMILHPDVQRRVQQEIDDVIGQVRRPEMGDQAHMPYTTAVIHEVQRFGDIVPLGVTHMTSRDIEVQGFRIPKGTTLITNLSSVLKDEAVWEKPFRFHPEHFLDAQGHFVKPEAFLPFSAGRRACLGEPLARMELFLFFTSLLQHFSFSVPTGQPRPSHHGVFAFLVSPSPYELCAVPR

In the case of `CCc1cccc2cc(C(O)CNC(C)(C)C)oc12` (stereo not shown) [bufuralol], the “Percentage Remaining” value (CYP2D6) is reported as 2.48%.
`O=C(O)Cc1ccccc1Nc1c(Cl)cccc1Cl` [diclofenac] was tested, and the “Percentage Remaining” value (CYP2C9) was 2.83%.
With `Cc1ncc2n1-c1ccc(Cl)cc1C(c1ccccc1F)=NC2` [midazolam, reference compound] the “Percentage Remaining” value (CYP3A4) was 0.252%.
In the case of `CC(=O)O[C@H]1C(=O)[C@@]2(C)[C@H]([C@H](OC(=O)c3ccccc3)[C@]3(O)C[C@H](OC(=O)[C@H](O)[C@@H](NC(=O)c4ccccc4)c4ccccc4)C(C)=C1C3(C)C)[C@]1(OC(C)=O)CO[C@@H]1C[C@@H]2O` [paclitaxel, reference compound], the “Percentage Remaining” value (CYP2C8) is reported as 0.852%.
In the case of `CCOc1ccc(NC(C)=O)cc1` [phenacetin, reference compound], the “Percentage Remaining” value (CYP1A2) is reported as 15.1%.
With `N#CC[C@H](C1CCCC1)n1cc(-c2ncnc3[nH]ccc23)cn1` [ruxolitinib] the “level required for blockade of IL-4 (human whole blood potency)” value (IL-4) was 564 nM and the “level required for blockade of IFN-γ (human whole blood potency)” value (IFN-γ) was 305 nM.
